Data from paper PMC3913215 (Molecular microbiology, 2009).

Legend:
WT AgrC-II = experiment: β-lactamase reporter assay, WT AgrC-II; format: cell-based, S. aureus; conditions: read-out: EC50 (no activation); P3-blaZ reporter cells, nitrocefin method
How it was run: (§1)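 Agr-deficient S. aureus RN10829 derivatives lacking AIP production, carrying a chromosomal P3-blaZ fusion and agrP2-driven plasmid agrC (compatible plasmids for co-expression), grown to mid-exponential phase in CYGP or MH broth at 37 °C with shaking. Cells were plated and given increasing synthetic AIP. β-Lactamase was read by nitrocefin initial velocity as percent maximal activation. EC50 came from a four-parameter logistic fit. Two or three replicates.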

[1] = system: AgrC-IHis / AgrC-ISensor, Kin; experiment: β-lactamase reporter assay, activation of AgrC-IHis / AgrC-ISensor, Kin; format: cell-based, S. aureus; conditions: Kin combined with AgrC-IHis versus AgrC-ISensor, His
AgrC-IHis / AgrC-IKin = experiment: β-lactamase reporter assay, activation of co-expressed AgrC-IHis / AgrC-IKin; format: cell-based, S. aureus; conditions: co-expressed mutants
How it was run: as §1

[2] = system: N-terminal truncations of AgrC-I; experiment: β-lactamase reporter assay, N-terminally truncated AgrC-I alone; format: cell-based, S. aureus; conditions: two truncated sensor domains, expressed alone (Figure S5A)
[3] = system: AgrC-ISensor (T104V, S107A, S116I); conditions: mutations in second extracellular loop; ref Geisinger et al., 2008; cited from earlier work
[4] = system: AgrC-IHis / AgrC-IΔ1-135, Kin; experiment: β-lactamase reporter assay, AgrC-IHis / truncated AgrC-IΔ1-135, Kin; format: cell-based, S. aureus; conditions: full-length AgrC-IHis with AgrC-IΔ1-135, Kin (Figure S5B)
AgrC-II = conditions: background statement, no reference at the place; cited from earlier work
AgrC-IHis (H239Q) = experiment: β-lactamase reporter assay, AgrC-IHis; format: cell-based, S. aureus; conditions: H-box mutant; varying concentrations of synthetic AIP (Figure S1)
How it was run: as §1

[5] = system: AgrC-ISensor, His / AgrC-ISensor, Kin; experiment: β-lactamase reporter assay, co-expressed AgrC-ISensor, His / AgrC-ISensor, Kin; format: cell-based, S. aureus
How it was run: as §1

AgrC-I-GFP = experiment: β-lactamase reporter assay, AgrC-I-GFP; format: cell-based, S. aureus; conditions: C-terminal GFP fusion (Figure S2)
AgrC-I G394A = experiment: β-lactamase reporter assay, AgrC-I G394A; format: cell-based, S. aureus; conditions: individual G-box glycine mutant; varying concentrations of synthetic AIP
AgrC-I G396A = experiment: β-lactamase reporter assay, AgrC-I G396A; format: cell-based, S. aureus; conditions: individual G-box glycine mutant; varying concentrations of synthetic AIP
AgrC-I N339D = experiment: β-lactamase reporter assay, AgrC-I N339D; format: cell-based, S. aureus; conditions: N-box mutant; varying concentrations of synthetic AIP

Substance: AIP-I
- EC50 (WT AgrC-II): > 10 µM
- increase in activation by AIP-I [1]: approximately 30 -fold
- maximal activity compared to WT AgrC (AgrC-IHis / AgrC-IKin): moderately reduced compared to WT AgrC
- activation by AIP-I [2]: None of the resulting dimers, with two truncated sensor domains, displayed significant activity
- reduction in sensitivity to AIP-I [3]: about 50 -fold
- activation by AIP-I [4]: significant activity
- maximal activation relative to full-length complementary pair [4]: only a third of that observed for the full-length complementary pair
- antagonism of AgrC-II (AgrC-II): potent cross-group inhibitors
- receptor activation (AgrC-IHis (H239Q)): completely inactive
- reduction in activity compared with WT sensor domains ([5]; AgrC-ISensor, His / AgrC-ISensor, Kin versus WT sensor domains): over 150 -fold
- EC50 ([5]; co-expressed mutants, both sensor domains mutated): 6.1 µM
- receptor activation compared to WT (AgrC-I-GFP): only slightly decreased compared to the WT receptor
- receptor activation (AgrC-I G394A): weaker activation than that seen with AgrC-I N339D
- receptor activation (AgrC-I G396A): weaker activation than that seen with AgrC-I N339D
- receptor activation (AgrC-I N339D): only partially reduced receptor activation
